Test results: ChEMBL document CHEMBL1157214, “Anti-HIV agents 45(1) and antitumor agents 205.(2) two new sesquiterpenes, leitneridanins A and B, and the cytotoxic and anti-HIV principles from Leitneria floridana” (J Nat Prod, 2000)
Values after ≈ are worked out from the molar mass of the structure shown.

Assays:
MCF7 = test: Cytotoxicity against human MCF7 cells after 3 days by SRB assay; type: functional; details: MCF7, 72 h, read-out: ED50 (the source's name)
Outline: (§1)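 Human tumour lines from the Lineberger Comprehensive Cancer Center (UNC-CH). Selected samples were then run over a dose range in triplicate for three days. Growth was read by SRB absorbance at 562 nm. ED50 is the concentration giving a 50% fall in absorbance versus untreated cells.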

A549 = test: Cytotoxicity against human A549 cells after 3 days by SRB assay; type: functional; details: A549, 72 h, read-out: ED50 (the source's name); outline: as §1
SK-MEL-2 = test: Cytotoxicity against human SK-MEL-2 cells after 3 days by SRB assay; type: functional; details: for EC50: Homo sapiens, SK-MEL-2, 72 h, read-out: ED50 (the source's name)
CAKI-1 = test: Cytotoxicity against human CAKI1 cells after 3 days by SRB assay; type: functional; details: CAKI-1, 72 h, read-out: ED50 (the source's name); outline: as §1
HCT-8 = test: Cytotoxicity against human HCT8 cells after 3 days by SRB assay; type: functional; details: HCT-8, 72 h, read-out: ED50 (the source's name); outline: as §1
KB = test: Cytotoxicity against human KB cells after 3 days by SRB assay; type: functional; details: 72 h, read-out: ED50 (the source's name); outline: as §1
H9 = test: Growth inhibition of human H9 cells; type: cell-based
[1] = Therapeutic index, ratio of IC50 for human H9 cells to EC50 for HIV; type: cell-based; details: read-out: Ratio IC50/EC50
[2] = system: Human immunodeficiency virus; test: Inhibition of HIV replication in human H9 cells; type: functional, organism-based; details: Human immunodeficiency virus 1, H9

For `CC[C@@H](C)C(=O)O[C@H]1C(=O)O[C@@H]2C[C@H]3C(C)=CC(=O)[C@@H](O)[C@]3(C)[C@H]3[C@@H](O)[C@H](O)[C@]4(C)OC[C@]32[C@@H]14` [SIMALIKALACTONE D], the EC50 (MCF7) was 0.014 µg/mL (≈ 0.0293 µM), the EC50 (A549) was 0.04 µg/mL (≈ 0.0836 µM) and the EC50 (SK-MEL-2) was 0.13 µg/mL (≈ 0.272 µM). The EC50 (CAKI-1) was 0.26 µg/mL (≈ 0.543 µM), the EC50 (HCT-8) was 0.013 µg/mL (≈ 0.0272 µM) and the EC50 (KB) was 0.018 µg/mL (≈ 0.0376 µM).

With `CC[C@](C)(OC(C)=O)C(=O)O[C@H]1C(=O)O[C@@H]2C[C@H]3C(C)=CC(=O)[C@@H](O)[C@]3(C)[C@H]3[C@@H](O)[C@H](O)[C@@]4(C)OC[C@]32[C@@H]14` [QUASSIMARIN] the EC50 (MCF7) was 0.006 µg/mL (≈ 0.0112 µM), the EC50 (A549) was 0.03 µg/mL (≈ 0.0559 µM) and the EC50 (SK-MEL-2) was 0.05 µg/mL (≈ 0.0932 µM). It also gave an EC50 (CAKI-1) of 0.05 µg/mL (≈ 0.0932 µM), an EC50 (HCT-8) of 0.012 µg/mL (≈ 0.0224 µM) and an EC50 (KB) of 0.06 µg/mL (≈ 0.112 µM).

With `COc1cc2nccc3c4ccccc4n(c1=O)c23` [5-METHOXYCANTHINONE] the EC50 (MCF7) was 5 µg/mL (≈ 20 µM), the EC50 (A549) was 3.1 µg/mL (≈ 12.4 µM) and the EC50 (SK-MEL-2) was 17 µg/mL (≈ 67.9 µM). For the same molecule, the EC50 (CAKI-1) was 4.4 µg/mL (≈ 17.6 µM), the EC50 (HCT-8) was 2.5 µg/mL (≈ 9.99 µM) and the EC50 (KB) was 2.9 µg/mL (≈ 11.6 µM).

In the case of `COc1cnc2ccc(=O)n3c4ccccc4c1c23`, the EC50 (MCF7) is reported as 13.5 µg/mL (≈ 53.9 µM), the EC50 (A549) is reported as 4.3 µg/mL (≈ 17.2 µM) and the “inhibition (INH)” value (SK-MEL-2) is reported as 46%. For the same molecule, the EC50 (SK-MEL-2) was over 20 µg/mL, the IC50 (H9) was over 100 µg/mL and the selectivity ratio [1] was over 391. For the same molecule, the EC50 (CAKI-1) was 3.6 µg/mL (≈ 14.4 µM), the EC50 [2] was 0.256 µg/mL (≈ 1.02 µM) and the EC50 (HCT-8) was 3.6 µg/mL (≈ 14.4 µM). It also gave an EC50 (KB) of 3.6 µg/mL (≈ 14.4 µM).
